Pf Dd2 inh: inhibitors of Plasmodium falciparum Dd2 growth; P. falciparum Dd2 growth, SYBR Green, 72 h; active compounds read low; activity change, % at 10 µM; hit rate 2.3% among 94,000; AID 1159554; in the data active means activity change below about -80%
Tcruzi prolif: inhibitors of T. cruzi proliferation; hit rate 5.9% among 77,000; T. cruzi beta-gal in NIH3T3, GalScreen luminescence, 90 h; inhibition, % at 8.34 µM;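 active means mean inhibition above about 93%, with at least 55% of replicates each passing it, limit read from the data, passing the limit was not always enough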
KDM4C inh: blocks human GASC-1 (KDM4C) demethylase activity; hit rate 0.15% among 96,000; inhibition, % at 12.5 µM; Q9H3R0; AID 720574; GST-KDM4C 2-372, H3K9me3 peptide, LANCE TR-FRET;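 active means mean replicate inhibition above about 25%, with at least 55% of replicates also reaching it, limit read from the data, passing the limit was not always enough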
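Test system – GST-tagged GASC-1 (JMJD2C) catalytic fragment, aa 2-372 · Medium – HEPES buffer, pH 7.5, plus ascorbate · Reagent – H3K9me3 peptide with Fe(II)/2OG · Compound – one test concentration per compound · Timing – 30 min reaction, 60 min detection, RT · Technique – TR-FRET with Eu antibody and ULight streptavidin, EDTA stop · Read-out basis – inhibition from TR-FRET ratio decrease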
IDH1 mut inh: inhibitors of human IDH1 R132H; inhibition, % at 10 µM; O75874; AID 624101; hit rate 0.18% among 70,000; IDH1 R132H reductase, diaphorase/resazurin fluorescence, 60 min; in the data active means inhibition above about 34%
Target sequence (O75874 whole entry R132H): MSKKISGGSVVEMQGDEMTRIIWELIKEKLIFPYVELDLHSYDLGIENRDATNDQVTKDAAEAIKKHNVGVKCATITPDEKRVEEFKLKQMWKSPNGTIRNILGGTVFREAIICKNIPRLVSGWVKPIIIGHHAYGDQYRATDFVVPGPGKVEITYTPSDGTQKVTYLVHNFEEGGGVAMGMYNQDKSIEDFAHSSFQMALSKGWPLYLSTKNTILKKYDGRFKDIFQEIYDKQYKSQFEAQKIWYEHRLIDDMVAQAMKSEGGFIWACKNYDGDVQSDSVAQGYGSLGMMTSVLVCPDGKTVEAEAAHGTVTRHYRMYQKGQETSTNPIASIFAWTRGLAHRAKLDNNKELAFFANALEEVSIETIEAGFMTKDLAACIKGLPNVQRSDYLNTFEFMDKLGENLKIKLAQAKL
Hits are given with their value; – = inactive; · = no result given. Rows were chosen to be rich in hits. Some 5.8% of all compounds tested hit in one or more screens of this group.

SMILES	Pf Dd2 inh	Tcruzi prolif	KDM4C inh	IDH1 mut inh
Cc1noc(C)c1NC(=O)Nc1ccc2c(c1)C(=O)N(C)[C@@H]1CC[C@H](CC(=O)N[C@@H]3CCN(Cc4ccccc4)C3)O[C@H]1CO2	–	–	–	·
COc1ccc2c3c([nH]c2c1)[C@@H](CO)N(C(=O)Nc1ccc(F)cc1)CC31CN(Cc2cc(F)ccc2F)C1	-87.4	·	–	·
O=C(N/N=C/c1ccc2ccccc2c1O)c1ccccn1	·	·	·	–
O=C(CCCN1C(=O)c2ccccc2C1=O)Nc1ccccc1F	·	·	·	–
COc1ccc(NC(=O)Nc2ccc3c(c2)C(=O)N([C@H](C)CO)C[C@@H](C)[C@@H](CN(C)S(=O)(=O)c2cccs2)OCCCC[C@@H](C)O3)cc1	–	·	–	–
C[C@H]1CN([C@@H](C)CO)C(=O)CCCn2nncc2CO[C@@H]1CN(C)Cc1ccc(C(=O)O)cc1	·	·	–	–
Cc1noc(C)c1NC(=O)N(C)C[C@H]1Oc2c(NC(=O)CCCCCC(=O)Nc3ccccc3N)cccc2C(=O)N([C@@H](C)CO)C[C@H]1C	-86	·	–	·
COc1ccc(S(=O)(=O)N(C)C[C@@H]2OCCCC[C@H](C)Oc3ccc(NC(=O)Nc4ccc5c(c4)OCO5)cc3C(=O)N([C@H](C)CO)C[C@H]2C)cc1	-82	–	–	–
C[C@@H]1CN([C@@H](C)CO)C(=O)c2c(c3ccccc3n2C)-c2ccccc2CO[C@@H]1CN(C)Cc1ccccc1C(F)(F)F	-86.9	·	–	·
C[C@H]1CN([C@@H](C)CO)S(=O)(=O)c2ccc(-c3ccc(F)cc3)cc2O[C@H]1CN(C)CC1CC1	-82.0	·	–	–
N#C[C@H]1[C@H](c2ccc(C#CCC3CCCC3)cc2)[C@H](CO)N1C(=O)c1ccccn1	–	104.0	–	·
O=C(C1CCCC1)N1CCCCN2[C@H](CO)[C@@H](c3ccc(C#CC4(O)CCCC4)cc3)[C@@H]2C1	–	–	·	·
C[C@H](CO)N1C[C@H](C)[C@@H](CN(C)Cc2ccncc2)Oc2cc(C3=CCCC3)ccc2S1(=O)=O	–	–	–	47.5
CC(C)NC(=O)Nc1ccc2c(c1)C(=O)N([C@@H](C)CO)C[C@H](C)[C@H](CN(C)S(=O)(=O)c1ccc(Cl)cc1)OCCCC[C@@H](C)O2	-83	–	–	–
COCCNC(=O)C[C@H]1CC[C@@H]2[C@@H](COc3ccc(NC(C)=O)cc3C(=O)N2C)O1	–	–	–	·
O=C(c1ccc(F)cc1)N1CC(=O)N2[C@H](CO)[C@H](c3ccc(C#Cc4ccc(F)cc4)cc3)[C@H]2C1	-90.8	·	–	·
Cc1noc(C)c1S(=O)(=O)Nc1ccc2c(c1)C(=O)N([C@@H](C)CO)C[C@@H](C)[C@@H](CN(C)Cc1ccc(Cl)c(Cl)c1)OCCCC[C@@H](C)O2	-82	–	–	·
O=C(CSc1n[nH]c(-c2ccc(Cl)cc2Cl)n1)Nc1ccc(F)cc1	·	·	·	–
CO[C@H]1CN(C)C(=O)c2ccc(NC(=O)c3ccc(-c4ccccc4)cc3)cc2OC[C@@H](C)NC[C@@H]1C	-92	–	–	–
O=C(Nc1cccc(Cn2cccn2)c1)c1cc(-c2ccccc2)nc2ccccc12	·	·	·	–
C[C@H]1CCCCO[C@@H](CN(C)Cc2ccc(C(F)(F)F)cc2)[C@@H](C)CN([C@@H](C)CO)C(=O)c2cc(NC(=O)CCCN(C)C)ccc2O1	-85	–	–	–
COc1ccc(S(=O)(=O)Nc2ccc3c(c2)C(=O)N([C@H](C)CO)C[C@@H](C)[C@H](CN(C)Cc2ccc(Cl)c(Cl)c2)OCCCC[C@@H](C)O3)cc1	-91	–	–	·
C[C@@H]1CN([C@@H](C)CO)C(=O)c2cccc(NS(=O)(=O)c3ccccc3)c2O[C@@H]1CN(C)Cc1ccc(C(=O)Nc2ccccc2N)cc1	-91.8	–	–	·
C[C@H](CO)N1C[C@H](C)[C@H](CN(C)Cc2ccc(C(=O)Nc3ccccc3N)cc2)Oc2c(NS(=O)(=O)c3ccc(F)cc3)cccc2C1=O	-85.3	·	–	–
Cc1ccc(S(=O)(=O)N(C)C[C@H]2OCCCC[C@H](C)Oc3ccc(NC(=O)C4CCCCC4)cc3C(=O)N([C@H](C)CO)C[C@H]2C)cc1	-85	–	–	–
SMILES	Pf Dd2 inh	Tcruzi prolif	KDM4C inh	IDH1 mut inh
C[C@H](CO)N1C[C@H](C)[C@H](CN(C)S(=O)(=O)c2ccc(C(F)(F)F)cc2)OCc2ccccc2-c2ccccc2C1=O	-85	–	–	–
C/C=C1\C(O[C@@H]2O[C@H](CO)[C@@H](O)[C@H](O)[C@H]2O)OC=C(C(=O)OC)C1CC(=O)OC[C@@H]1[C@H](C)[C@@H](OC(=O)CC2C(C(=O)OC)=COC(O[C@@H]3O[C@H](CO)[C@@H](O)[C@H](O)[C@H]3O)/C2=C\C)C[C@H]1C(CO)CO (stereo not given in full)	·	·	·	–
O=C(Nc1cc(F)ccc1F)N1CC(=O)N2[C@H](CO)[C@@H](c3ccc(C#CC4CCCCC4)cc3)[C@@H]2C1	-82	·	–	·
COC(=O)c1ccc(NC(=O)CN(c2ccc(I)cc2)S(C)(=O)=O)cc1	·	·	·	–
C[C@@H]1CN([C@@H](C)CO)C(=O)c2c(c3ccccc3n2C)-c2ccccc2CO[C@@H]1CN(C)Cc1ccc(Cl)c(Cl)c1	-87	·	–	·
COc1ccc2c3c([nH]c2c1)[C@@H](CO)N(Cc1cc(F)ccc1F)CC31CCN(C(C)=O)CC1	-83	·	–	·
C/C=C/c1ccc2c(c1)O[C@@H](CN(C)CCC)[C@@H](C)CN([C@H](C)CO)S2(=O)=O	–	–	38	53
C[C@@H]1CN([C@@H](C)CO)C(=O)c2cc(NC(=O)Cc3ccccc3)ccc2O[C@@H](C)CCCCO[C@H]1CN(C)C(=O)Nc1ccccc1	–	·	–	–
C[C@@H]1CN([C@H](C)CO)S(=O)(=O)c2ccc(C#CC(C)(C)O)cc2O[C@H]1CN(C)Cc1ccccc1	–	–	·	·
Cc1cc(=O)[nH]c(SCC(=O)Nc2ccc(I)cc2)n1	·	·	·	–
C[C@@H]1CN([C@@H](C)CO)C(=O)Cc2cc(NC(=O)Nc3ccc4c(c3)OCO4)ccc2O[C@@H]1CN(C)CC1CC1	-88.2	–	–	–
Cc1ccc(S(=O)(=O)N(C)C[C@H]2OCCCC[C@H](C)Oc3ccc(NC(=O)Nc4ccc5c(c4)OCO5)cc3C(=O)N([C@@H](C)CO)C[C@H]2C)cc1	-82	–	–	–
Cc1c(Cl)cccc1NC(=O)CSc1nnc(-c2cccs2)n1C	·	·	·	–
CC(=O)c1ccc(NC(=O)CN(C)S(=O)(=O)c2ccc(Br)cc2)cc1	·	·	·	–

Screening results as filed in PubChem BioAssay.
